Data set [1] is filed under the species Mus musculus. Description: Percent of injected 238-Plutonium(IV) in mice skeleton at 24 h. In kind it is ADME, organism-based. Conditions: in vivo. The essentials: (§1)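 Mice received plutonium(IV)-238 citrate iv. At 1 h, normally fed mice got ligand at 30 μmol kg-1 in 0.14 M NaCl by ip injection, then water only. Each five-mouse group was housed in one metabolic cage to collect urine and feces. Mice were killed at 24 h. Pu was expressed as % of injected dose, normalized to 100% recovery. Kidneys and excreta were pooled per group. Saline-injected controls were killed at 24 h.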

The species named for data set [2] is Mus musculus. Description: Percent of injected 238-Plutonium(IV) in mice liver at 24 h. In kind it is ADME, organism-based. Conditions: in vivo. The essentials: as §1
A short description of data set [3]: Removal of 238-Plutonium(IV) in urine after 0-4 h. In kind it is ADME, tissue-based. In outline: as §1
Data set [4] can be described thus: Removal of 238-Plutonium(IV) in urine after 4-24 h. In kind it is ADME, tissue-based. The essentials:
as §1

The species entered for data set [5] is Mus musculus. The experiment in a line: Percent of injected 238-Plutonium(IV) in mice whole body at 24 h. Format: ADME, organism-based. Conditions: in vivo. The essentials:
as §1

For data set [6], the species on record is Mus musculus. The experiment in a line: Percent of injected 238-Plutonium(IV) in mice kidneys at 24 h. Format: ADME, organism-based, Kidney. Conditions: in vivo. In outline: as §1
The species entered for data set [7] is Mus musculus. Description: Percent of injected 238-Plutonium(IV) in mice soft tissue at 24 h. In kind it is ADME, organism-based. The following applies: in vivo. The essentials: as §1
Data set [8] is described as follows: Removal of 238-Plutonium(IV) in gastrointestinal (GI) contents at 24 h. In kind it is ADME. The essentials:
as §1

The nature of data set [9]: Removal of 238-Plutonium(IV) in feces at 24 h. In kind it is ADME. The essentials:
as §1

Data set [10] is described as follows: Removal of 238-Plutonium(IV) in urine after 0-24 h. Format: ADME, tissue-based. The essentials:
as §1

The test system of data set [11] is Mus musculus. The experiment in a line: Percent of injected 238-Plutonium(IV) in mice liver at 24 hr (orally administered). In kind it is ADME, organism-based. Conditions: in vivo, po. The essentials:
(§2)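 Mice were fasted 18 h and given plutonium(IV)-238 citrate iv. At 3 min, ligand at 30 μmol kg-1 in 0.14 M NaCl was given by gastric intubation, with a little food at 4 h. Urine (0–4 h, 4–24 h) and feces were collected per five-mouse group in a metabolic cage. Mice were killed at 24 h. Tissue and GI Pu was expressed as % injected dose, normalized to 100% recovery. Kidneys and excreta were pooled per group. Fasted controls were included.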

A short description of data set [12]: Removal of 238-Plutonium(IV) in urine after 0-4 hr (orally administered). In kind it is ADME, tissue-based. Conditions: po. The essentials:
as §2

The test system of data set [13] is Mus musculus. Description: Percent of injected 238-Plutonium(IV) in mice whole body at 24 hr (orally administered). Format: ADME, organism-based. The following applies: in vivo, po. The essentials:
as §2

Data set [14] in a line: Removal of 238-Plutonium(IV) in urine after 0-24 hr (orally administered). In kind it is ADME, tissue-based. The following applies: po; in the assay text read “4-24 hr” for “0-24 hr”. The essentials:
as §2

Data set [15] can be described thus: Removal of 238-Plutonium(IV) in gastrointestinal (GI) contents at 24 hr (orally administered). In kind it is ADME. The following applies: po. In outline: as §2
Data set [16] deals with Mus musculus. The experiment in a line: Percent of injected 238-Plutonium(IV) in mice skeleton at 24 hr (orally administered). The following applies: in vivo, po. In kind it is ADME, organism-based. The essentials: as §2
Data set [17] can be described thus: Removal of 238-Plutonium(IV) in feces at 24 hr (orally administered). Format: ADME. Conditions: po. In outline:
as §2

For data set [18], the system named is Mus musculus. The experiment in a line: Percent of injected 238-Plutonium(IV) in mice soft tissue at 24 hr (orally administered). Conditions: in vivo, po. Format: ADME, organism-based. The essentials:
as §2

Data set [19] has as its system Mus musculus. Description: Percent of injected 238-Plutonium(IV) in mice kidneys at 24 hr (orally administered). The following applies: in vivo, po. In kind it is ADME, organism-based, Kidney. The essentials:
as §2

Data set [20] in a line: Removal of 238-Plutonium(IV) in urine after 4-24 hr (orally administered). Format: ADME, tissue-based. Conditions: po. The essentials:
as §2

Data set [21] concerns Mus musculus. The experiment in a line: Percent of injected 238-Plutonium(IV) in mice kidney at 24 hr (orally administered). In kind it is ADME, organism-based. Conditions: in vivo, po. The essentials: as §2
The nature of data set [22]: Removal of 238-Plutonium(IV) in urine at 0-4 hr (orally administered). Format: ADME, tissue-based. Conditions: po. In outline:
as §2

The nature of data set [23]: Removal of 238-Plutonium(IV) in urine at 4-24 hr (orally administered). Format: ADME, tissue-based. The following applies: po. The essentials: as §2
Data set [24] can be described thus: Removal of 238-Plutonium(IV) in urine 0-4 h (orally administered). Format: ADME. The following applies: po. The essentials: as §2
Data set [25] can be described thus: Removal of 238-Plutonium(IV) in urine 4-24 hr (orally administered). The following applies: po. In kind it is ADME. The essentials: as §2

Molecules are shown by their SMILES.

Regarding `O=C(NCCCN(CCCCN(CCCNC(=O)c1cc(S(=O)(=O)O)cc(O)c1O)C(=O)c1cc(S(=O)(=O)O)cc(O)c1O)C(=O)c1cc(S(=O)(=O)O)cc(O)c1O)c1cc(S(=O)(=O)O)cc(O)c1O`, the ID in the data set listed under Mus musculus [1] is 6.7%; in the data set filed under Mus musculus [2] it was 25%; in data set [3] it was 58%; in [4] it was 4%; in the data set listed under Mus musculus [5], 35%; in the data set filed under Mus musculus [6], 0.9%. The ID in the data set filed under Mus musculus [7] was 2.8%; in [8], 2.9%; in data set [9], 0.4%.
Regarding `O=C(NCCCN(CCCCN(CCCNC(=O)c1cccc(O)c1O)C(=O)c1cccc(O)c1O)C(=O)c1cccc(O)c1O)c1cccc(O)c1O`, the ID in the data set filed under Mus musculus [1] is reported as 18%; in the data set listed under Mus musculus [2], 26%; in the data set filed under Mus musculus [5] it was 53%; in the data set filed under Mus musculus [6], 4.3%; in the data set filed under Mus musculus [7], 5.1%; in data set [8], 8.6%. In addition, the ID in data set [9] came out at 28%; in [10], 9.4%.
Regarding `O=C(NCCCN(CCCCN(CCCNC(=O)c1cccc(O)c1O)C(=O)c1cccc(=O)n1O)C(=O)c1cccc(O)c1O)c1cccc(O)c1O`, the ID in the data set with Mus musculus [11] amounted to 43%; in the data set filed under Mus musculus [1], 13%; in the data set listed under Mus musculus [2], 12%; in data set [3], 9.1%; in data set [12] it was 8.3%; in the data set with Mus musculus [13], 82%. Also, the ID in data set [4] came out at 3.1%; in [14], 2.3%; in the data set filed under Mus musculus [5], 33%; in data set [15], 1.8%; in the data set filed under Mus musculus [6] it was 3.1%; in the data set filed under Mus musculus [7], 4%. For the same molecule, the ID in the data set with Mus musculus [16] was 30%; in data set [8], 12%; in data set [9], 43%; in data set [17] it was 4.5%; with Mus musculus [18], 4.5%; in the data set on Mus musculus [19] it was 3%.
Turning to `O=C(NCCCN(CCCCN(CCCNC(=O)c1cccc(=O)n1O)C(=O)c1cccc(=O)n1O)C(=O)c1cccc(=O)n1O)c1cccc(=O)n1O`, the ID in the data set on Mus musculus [11] is 11%; in the data set filed under Mus musculus [1], 7.5%; in the data set listed under Mus musculus [2], 8.9%; in data set [3], 23%; in [12], 23%; with Mus musculus [13], 24%. Further, the ID in [4] turned out to be 2%; in the data set filed under Mus musculus [5], 18%; in data set [15], 1.4%; in the data set filed under Mus musculus [6] it was 0.2%; in the data set filed under Mus musculus [7], 1.6%; in the data set on Mus musculus [16], 12%. For the same molecule, the ID is 36% in data set [8]; 21% in data set [9]; 2.7% in data set [20]; 50% in data set [17]; 1.3% with Mus musculus [18]; 0.1% in the data set with Mus musculus [21].
For `O=C(O)c1ccc(C(=O)NCCCN(CCCCN(CCCNC(=O)c2ccc(C(=O)O)c(O)c2O)C(=O)c2ccc(C(=O)O)c(O)c2O)C(=O)c2ccc(C(=O)O)c(O)c2O)c(O)c1O`, the ID in the data set with Mus musculus [11] is given as 19%; in the data set filed under Mus musculus [1] it was 11%; in the data set filed under Mus musculus [2], 11%; in data set [3], 44%; with Mus musculus [13] it was 56%; in [4] it was 4.6%. The ID in [22] is given as 30%; in the data set listed under Mus musculus [5], 29%; in data set [15], 1%; in the data set filed under Mus musculus [6] it was 2.6%; in the data set filed under Mus musculus [7], 4.8%; in the data set on Mus musculus [16], 32%. For the same molecule, the ID in data set [8] is 12%; in data set [9], 4.8%; in data set [17] it was 3.3%; with Mus musculus [18] it was 3.9%; in data set [23], 9.5%; with Mus musculus [19], 1.5%.
In the case of `O=C(NCCCN(CCCCN(CCCNC(=O)c1cccc(O)c1O)C(=O)c1cccc(=O)n1O)C(=O)c1cccc(=O)n1O)c1cccc(O)c1O`, the ID with Mus musculus [11] stood at 35%; in data set [24] it was 12%; in the data set filed under Mus musculus [1], 12%; in the data set filed under Mus musculus [2], 21%; in data set [3], 7.9%; in the data set on Mus musculus [13] it was 68%. The ID came out at 4.1% in data set [4]; 4% in data set [25]; 37% in the data set listed under Mus musculus [5]; 1.9% in data set [15]; 2% in the data set listed under Mus musculus [6]; 2.4% in the data set filed under Mus musculus [7]. Further, the ID with Mus musculus [16] worked out at 26%; in data set [8], 20%; in data set [9], 31%; in [17], 13%; with Mus musculus [18] it was 4.7%; in the data set with Mus musculus [19] it was 3.3%.

Values taken from ChEMBL document CHEMBL1126599, “Specific sequestering agents for the actinides. 21. Synthesis and initial biological testing of octadentate mixed catecholate-hydroxypyridinonate ligands” (J Med Chem, 1993).
